Measured values as given in ChEMBL document CHEMBL5303300, “EUbOPEN Chemogenomics Library - Multiplex” (2023).
“And” between values parts separate entries of the source, which are not always exact repeats. Equal values may be shown once.

What was measured:
Fibroblast = test: Multiplex assay against human fibroblast; assay type: toxicity, cell-based; conditions: number of replicates 2
How it was run: (§1)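 Cells were classed with CellPathfinder machine-learning gating, first as Hoechst high-intensity objects or normal cells, then (normal cells) as healthy, pyknosed or fragmented nuclei, and finally (pyknosed cells) as mitotic or apoptotic. Staining of live cells at seeding used Hoechst33342, BioTracker Green Microtubule Cytoskeleton Dye, MitoTracker Red and Annexin V Alexa Fluor 680, with imaging on a CQ1 microscope at 37°C and 5% CO2 after compound addition. Tubulin, mitochondrial-mass and membrane-permeability phenotypes are per cents of healthy-nucleus cells.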

U2OS = test: Multiplex assay against U2OS; assay type: toxicity, cell-based; conditions: human, number of replicates 2; how it was run: as §1
[1] = 12 h, 1 µM, compound concentration 1 uM
[2] = 12 h, 10 µM, compound concentration 10 uM
[3] = 24 h, 1 µM, compound concentration 1 uM
[4] = 24 h, 10 µM, compound concentration 10 uM
[5] = 48 h, 1 µM, compound concentration 1 uM
[6] = 48 h, 10 µM, compound concentration 10 uM

NCC1CCC(CNc2nc(NCc3ccccc3OC(F)(F)F)ncc2[N+](=O)[O-])CC1 (stereo not given)
Population Apoptotic (%) (Fibroblast; [1]): 46% and 42%
Population Fragmented Nuclei (%) (Fibroblast; [1]): 9%
Population Healthy Nuclei (%) (Fibroblast; [1]): 68% and 62%
Population Hoechst High Intensity Objects (%) (Fibroblast; [1]): 0%
Population Membrane Permeable-Phenotype (%) (Fibroblast; [1]): 7% and 9%
Population Mitochondria Different-Phenotype (%) (Fibroblast; [1]): 1% and 2%
Population Mitotic Cells (%) (Fibroblast; [1]): 53% and 57%
Population Normal (%) (Fibroblast; [1]): 100% and 99%
Population Pyknosed Nuclei (%) (Fibroblast; [1]): 21% and 27%
Population Tubulin-Different-Phenotype (%) (Fibroblast; [1]): 60% and 45%
Total Cell Count (Fibroblast; [1]): 205 and 224
Population Apoptotic (%) (Fibroblast; [2]): 34% and 27%
Population Fragmented Nuclei (%) (Fibroblast; [2]): 14% and 23%
Population Healthy Nuclei (%) (Fibroblast; [2]): 54% and 60%
Population Hoechst High Intensity Objects (%) (Fibroblast; [2]): 0%
Population Membrane Permeable-Phenotype (%) (Fibroblast; [2]): 6% and 9%
Population Mitochondria Different-Phenotype (%) (Fibroblast; [2]): 28% and 18%
Population Mitotic Cells (%) (Fibroblast; [2]): 65% and 72%
Population Normal (%) (Fibroblast; [2]): 100%
Population Pyknosed Nuclei (%) (Fibroblast; [2]): 31% and 16%
Population Tubulin-Different-Phenotype (%) (Fibroblast; [2]): 84% and 87%
Total Cell Count (Fibroblast; [2]): 135 and 286
Population Apoptotic (%) (Fibroblast; [3]): 64% and 60%
Population Fragmented Nuclei (%) (Fibroblast; [3]): 10% and 15%
Population Healthy Nuclei (%) (Fibroblast; [3]): 67% and 62%
Population Hoechst High Intensity Objects (%) (Fibroblast; [3]): 0% and 1%
Population Membrane Permeable-Phenotype (%) (Fibroblast; [3]): 0% and 1%
Population Mitochondria Different-Phenotype (%) (Fibroblast; [3]): 8%
Population Mitotic Cells (%) (Fibroblast; [3]): 35% and 40%
Population Normal (%) (Fibroblast; [3]): 100% and 98%
Population Pyknosed Nuclei (%) (Fibroblast; [3]): 22% and 21%
Population Tubulin-Different-Phenotype (%) (Fibroblast; [3]): 50% and 37%
Total Cell Count (Fibroblast; [3]): 202 and 217
Population Apoptotic (%) (Fibroblast; [4]): 81% and 62%
Population Fragmented Nuclei (%) (Fibroblast; [4]): 21% and 22%
Population Healthy Nuclei (%) (Fibroblast; [4]): 58% and 67%
Population Hoechst High Intensity Objects (%) (Fibroblast; [4]): 0%
Population Membrane Permeable-Phenotype (%) (Fibroblast; [4]): 5% and 3%
Population Mitochondria Different-Phenotype (%) (Fibroblast; [4]): 54% and 59%
Population Mitotic Cells (%) (Fibroblast; [4]): 18% and 37%
Population Normal (%) (Fibroblast; [4]): 100%
Population Pyknosed Nuclei (%) (Fibroblast; [4]): 20% and 9%
Population Tubulin-Different-Phenotype (%) (Fibroblast; [4]): 93%
Total Cell Count (Fibroblast; [4]): 132 and 274
Population Apoptotic (%) (Fibroblast; [5]): 70% and 72%
Population Fragmented Nuclei (%) (Fibroblast; [5]): 10% and 13%
Population Healthy Nuclei (%) (Fibroblast; [5]): 72% and 65%
Population Hoechst High Intensity Objects (%) (Fibroblast; [5]): 0%
Population Membrane Permeable-Phenotype (%) (Fibroblast; [5]): 4% and 3%
Population Mitochondria Different-Phenotype (%) (Fibroblast; [5]): 2% and 4%
Population Mitotic Cells (%) (Fibroblast; [5]): 29% and 27%
Population Normal (%) (Fibroblast; [5]): 100%
Population Pyknosed Nuclei (%) (Fibroblast; [5]): 16% and 20%
Population Tubulin-Different-Phenotype (%) (Fibroblast; [5]): 38% and 35%
Total Cell Count (Fibroblast; [5]): 210 and 217
Population Apoptotic (%) (Fibroblast; [6]): 90% and 66%
Population Fragmented Nuclei (%) (Fibroblast; [6]): 28% and 36%
Population Healthy Nuclei (%) (Fibroblast; [6]): 65% and 58%
Population Hoechst High Intensity Objects (%) (Fibroblast; [6]): 1% and 0%
Population Membrane Permeable-Phenotype (%) (Fibroblast; [6]): 0% and 4%
Population Mitochondria Different-Phenotype (%) (Fibroblast; [6]): 34% and 30%
Population Normal (%) (Fibroblast; [6]): 98% and 99%
Population Pyknosed Nuclei (%) (Fibroblast; [6]): 6% and 4%
Population Tubulin-Different-Phenotype (%) (Fibroblast; [6]): 92% and 91%
Total Cell Count (Fibroblast; [6]): 160 and 339
Population Apoptotic (%) (U2OS; [1]): 50% and 43%
Population Fragmented Nuclei (%) (U2OS; [1]): 5% and 1%
Population Healthy Nuclei (%) (U2OS; [1]): 74% and 87%
Population Hoechst High Intensity Objects (%) (U2OS; [1]): 0%
Population Membrane Permeable-Phenotype (%) (U2OS; [1]): 7%
Population Mitochondria Different-Phenotype (%) (U2OS; [1]): 7% and 18%
Population Mitotic Cells (%) (U2OS; [1]): 50% and 56%
Population Normal (%) (U2OS; [1]): 100% and 99%
Population Pyknosed Nuclei (%) (U2OS; [1]): 19% and 11%
Population Tubulin-Different-Phenotype (%) (U2OS; [1]): 31% and 29%
Population Apoptotic (%) (U2OS; [2]): 68% and 67%
Population Fragmented Nuclei (%) (U2OS; [2]): 24% and 19%
Population Healthy Nuclei (%) (U2OS; [2]): 36% and 61%
Population Hoechst High Intensity Objects (%) (U2OS; [2]): 0%
Population Membrane Permeable-Phenotype (%) (U2OS; [2]): 53% and 34%
Population Mitochondria Different-Phenotype (%) (U2OS; [2]): 73% and 64%
Population Mitotic Cells (%) (U2OS; [2]): 31% and 32%
Population Normal (%) (U2OS; [2]): 100%
Population Pyknosed Nuclei (%) (U2OS; [2]): 39% and 19%
Population Tubulin-Different-Phenotype (%) (U2OS; [2]): 93% and 76%
Population Apoptotic (%) (U2OS; [3]): 60%
Population Fragmented Nuclei (%) (U2OS; [3]): 1% and 0%
Population Healthy Nuclei (%) (U2OS; [3]): 81% and 85%
Population Hoechst High Intensity Objects (%) (U2OS; [3]): 0%
Population Membrane Permeable-Phenotype (%) (U2OS; [3]): 4% and 5%
Population Mitochondria Different-Phenotype (%) (U2OS; [3]): 0% and 22%
Population Mitotic Cells (%) (U2OS; [3]): 40% and 39%
Population Normal (%) (U2OS; [3]): 100%
Population Pyknosed Nuclei (%) (U2OS; [3]): 16% and 13%
Population Tubulin-Different-Phenotype (%) (U2OS; [3]): 20% and 30%
